# Columns and labels:
# ankle joints of AIA rats = assay: Joint histology; format: in vivo, SD rats; details: i.v. 0.75 mg/kg peptide every day for one week
# Summary of the method: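 CFA-induced arthritic SD rats received daily i.v. PBS, free peptide or nanoparticles (0.75 mg/kg peptide) for one week; healthy rats served as controls. Rats were sacrificed after 14 d. Ankle joints were fixed in 4% paraformaldehyde for 3 d, decalcified in 15% EDTA-2Na and sectioned. Sections were stained with HE, or immunostained with IL-17A and MPO antibodies plus secondary antibodies. n = 7.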
# [1] = Biocompatibility in AIA rats: blood cell counts and body weight; format: in vivo, SD rats; details: compared to the normal group, n = 7
# [2] = tested on: TNF-α, IL-1β, IL-6, IL-17A in joint homogenates; assay: Inflammatory cytokines in joint homogenates of AIA rats; format: in vivo, SD rats; details: ELISA, i.v. 0.75 mg/kg peptide every day for one week, n = 7
# Summary of the method: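 SD rats made arthritic on Day 1 by 50 µl CFA (10 mg/ml M. tuberculosis) injected s.c. into paws. Arthritic rats (n = 7/group) then dosed i.v. daily for one week with PBS, free peptide or nanoparticle formulation at 0.75 mg/kg peptide; untreated healthy rats as reference. After 14 d, joint tissues cut up and homogenised; TNF-α, IL-1β, IL-6, IL-17A quantified by ELISA; mean ± SD.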
# [3] = tested on: adjuvant-induced arthritis (AIA) rat model; assay: In vivo therapeutic efficacy in adjuvant-induced arthritis; parameters: species or system SD rats; details: AIA rats, i.v. 0.75 mg/kg peptide every day for one week, n = 7, vs PBS
# Summary of the method: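 Adjuvant arthritis was induced in male SD rats by s.c. CFA into the paws on Day 1 and was largely established by Day 10. Groups of n = 7, plus healthy controls, received daily i.v. PBS, free peptide or nanoparticles (0.75 mg/kg peptide) for one week. Body weight, paw thickness and joint score were recorded daily. Each paw was graded 0–4 for erythema/swelling, giving a maximum of 16 per rat. Values are mean ± SD; groups were compared by Student's t-test.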
# [4] = tested on: Th17 (CD4+IL-17+) and Treg (CD4+Foxp3+) cells; assay: Flow cytometry of Th17 and Treg cells in draining lymph nodes of AIA rats; format: in vivo, SD rats; details: Day 24, n = 7
# Summary of the method: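 Arthritis induced in SD rats on Day 1 by subcutaneous paw injection of 50 µl CFA (10 mg/ml Mycobacterium tuberculosis). Groups (n = 7) given i.v. PBS, free peptide or peptide-loaded nanoparticles (0.75 mg/kg peptide) daily for one week; healthy rats as normal control. On Day 24, popliteal draining lymph nodes sieved (300-mesh) to single cells; CD4+IL-17+ and CD4+Foxp3+ subsets by flow cytometry; mean ± SD.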
sequence,measurement,setting,value
AMVSEFLKQAWFIENEEQEYVQTVK [Ac2–26],expression of IL-17A in joint tissues (immunohistochemistry),ankle joints of AIA rats,clearly visible
same,expression of MPO in joint tissues (immunohistochemistry),ankle joints of AIA rats,slightly attenuate the expression of MPO
same,pathological condition of ankle joints (HE staining),ankle joints of AIA rats; n = 7,"extensive inflammation infiltration, tissue damage and cartilage destruction"
same,count of platelets (PLT),[1],no significant difference
same,count of white blood cells (WBC),[1],no significant difference
same,expression of IL-1β in joint homogenates,[2],unable to effectively decrease the inflammatory level
same,expression of IL-6 in joint homogenates,[2],unable to effectively decrease the inflammatory level
same,expression of IL-17A in joint homogenates,[2],unable to effectively decrease the inflammatory level
same,expression of TNF-α in joint homogenates,[2],unable to effectively decrease the inflammatory level
same,paw thickness,[3],limited reduction of the paw thickness
same,proportion of Treg cells in draining lymph nodes,[4],unable to increase the proportion of Treg
